Compound activity deposited in PubChem by several laboratories.
Hck-Nef inh – human Hck-Nef kinase inhibition; P08631; Recombinant Hck-YEEI plus Nef, Z-Lyte FRET kinase assay; inhibition, % at 20 µM; actives 0.68% (n = 220,000); AID 463187;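 active = Hck-Nef kinase inhibition above about 50%, limit read from the data; inactive = inhibition below that limit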
Target sequence (P08631 whole entry, looked up): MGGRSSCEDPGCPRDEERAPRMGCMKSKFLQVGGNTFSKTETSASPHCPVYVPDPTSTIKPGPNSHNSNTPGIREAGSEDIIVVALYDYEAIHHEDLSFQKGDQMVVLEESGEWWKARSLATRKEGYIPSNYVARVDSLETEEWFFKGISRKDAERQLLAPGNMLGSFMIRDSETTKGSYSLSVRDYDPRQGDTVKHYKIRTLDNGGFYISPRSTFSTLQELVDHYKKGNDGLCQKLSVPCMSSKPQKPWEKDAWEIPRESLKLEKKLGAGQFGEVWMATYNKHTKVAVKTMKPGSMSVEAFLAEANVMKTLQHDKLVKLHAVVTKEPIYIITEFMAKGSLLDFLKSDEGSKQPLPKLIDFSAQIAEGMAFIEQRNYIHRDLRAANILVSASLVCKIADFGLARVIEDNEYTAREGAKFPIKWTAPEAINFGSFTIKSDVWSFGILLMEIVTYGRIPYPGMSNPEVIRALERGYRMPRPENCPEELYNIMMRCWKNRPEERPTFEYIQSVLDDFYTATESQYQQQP
RanGTP-Impb inh – disruptors of Ran-importin-beta complex formation – biochemical, FRET, CFP-Ran, YFP-importin-beta, homogeneous, primary screen. cell-free CFP-Ran/YFP-importin-beta FRET ratio. AID 2216. actives 1.1% (n = 300,000). inhibition, % (test concentration not listed);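 active = more than half of the replicate wells show a fall in the fluorescence ratio signal beyond about 16%, limit read from the data, passing the limit was not always enough; inconclusive = exactly half of the replicate wells pass the set limit; inactive = fewer than half of replicates pass the limit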
Runt-CBFb FRET – blocks binding of human RUNX1 Runt domain to CBFb | Q01196+Q13951 | actives 0.46% (n = 220,000) | Cerulean-Runt/Venus-CBFb FRET ratio 530/480, 1 h | inhibition, % at 20 µM;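 active = inhibition over about 50% at 20 µM in the single-dose screen, limit read from the data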
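Reagent – Venus-CBFb binding partner, 100 nM · Assay system – Cerulean-tagged RUNX1 Runt domain (FRET donor) fusion protein · Input – 100 nM per protein · Incubation – two 1 h room-temperature incubations shielded from light · Measured by – FRET fluorescence · Medium – Tris buffer pH 7.5 with salts and BSA · Benchmarks – unlabeled CBFb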
TbHK1 inh – blocks Trypanosoma brucei hexokinase 1 activity; actives 0.11% (n = 220,000); inhibition, % at 10 µM; recombinant TbHK1, G6PDH-coupled NADH A340;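 active = inhibition of 50% or more in the single-dose primary screen; inactive = inhibition below 50%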
Runt-SMMHC FRET – Runt domain-CBFb-SMMHC interaction inhibition; Q01196+Q13951; Cerulean-Runt/Venus-CBFb-SMMHC FRET ratio 530/480, 1 h; inhibition, % at 20 µM; actives 0.74% (n = 220,000); AID 1434;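 active = mean inhibition across duplicate retests at 20 µM reaching about 50%, limit read from the data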;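 note: inhibitors lower the FRET ratio by blocking Runt binding to CBFb-SMMHC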
Hck-Nef confirm – confirmation of Hck-Nef kinase inhibitors; shares compounds with Hck-Nef inh; Recombinant Hck-YEEI:Nef, Z-Lyte FRET kinase assay; calls only at 10 µM; actives 28% (n = 1,300); AID 463188;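 active = average inhibition of at least 50%, with Z-scores no higher than 3 in both the phospho-tyrosine peptide and fluorescence counterscreens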
Of the large screens only hits and unclear results are named; the others gave an inactive call (follow-up assays come after a bar, where shown). In the library only some 1.9% were active in any assay of this set; here they are far more common.

Cc1ccc(N=C2NC(=O)/C(=C/C=C/c3ccco3)S2)cc1	Hck-Nef inh 96.6 | Hck-Nef confirm inactive
COc1ccc(-c2csc(NC(=S)NC(=O)/C=C/c3ccco3)n2)cc1OC	none
Cn1c(=O)n(C)c2cc(/C=N/NC(=O)c3ccncc3)ccc21	none
COc1ccccc1OCCn1cc(/C=C(\C#N)C(=O)NCc2ccco2)c2ccccc21	none
COc1ccc(CCN=C(N)NS(=O)(=O)c2cccs2)cc1	none
Nc1nn2cc(-c3ccc(Br)cc3)nc2c2ccccc12	Hck-Nef inh 64 | Hck-Nef confirm inactive
COc1ccccc1C(=O)NC(CCSC)C(=O)NC1CCCCCC1 (stereo not drawn)	none
COc1ccc(C(=O)N/C(=C\c2ccc3c(c2)OCO3)C(=O)Nc2ccc(C(=O)O)cc2)cc1	Hck-Nef inh 54 | Hck-Nef confirm inactive
Cc1nn(CC(=O)Nc2ccc3c(c2)oc2ccccc23)c(=O)c2ccccc12	Hck-Nef inh 51 | Hck-Nef confirm inactive
COc1ccc(N2CCN(c3ccc(Cl)nn3)CC2)cc1	none
CCCC(=O)Nc1ccc(Cl)c(NC(=O)c2cccc(OC)c2)c1	Hck-Nef inh 60, RanGTP-Impb inh inconclusive | Hck-Nef confirm inactive
Cc1ccc(C(=O)N2CCC(C(=O)c3ccc(Cl)cc3)CC2)cc1	none (no result: Hck-Nef inh, Runt-CBFb FRET, TbHK1 inh, Runt-SMMHC FRET)
NC(=O)CC(NC(=O)Cc1ccc(Br)cc1)c1ccc(NCCc2ccc(F)cc2)c([N+](=O)[O-])c1 (stereo not drawn)	Hck-Nef inh 50 | Hck-Nef confirm inactive
Cc1ccc(Cn2c(=O)sc3ccccc3c2=O)cc1	none
CC1=N/C(=C\c2ccc([N+](=O)[O-])cc2)C(=O)N1c1ccc(F)cc1F	none (no result: Hck-Nef inh, Runt-CBFb FRET, TbHK1 inh, Runt-SMMHC FRET)
COc1ccc(C(=O)N(C(C)C)C(C)C)c(OC)c1	none
COc1ccccc1C(=O)NNC(=O)C(=O)NC(C)C	Hck-Nef inh 59 (no result: Runt-CBFb FRET, Runt-SMMHC FRET) | Hck-Nef confirm inactive
CC(Oc1ccc(Cl)cc1)C(=O)N/N=C/c1ccsc1 (stereo not drawn)	none
N#Cc1cc2cc3c(cc2nc1NCCNC(=S)NCCCN1CCOCC1)OCO3	Hck-Nef inh 74, Runt-CBFb FRET 103, Runt-SMMHC FRET 100
O=C(N/N=C/c1ccc(-c2cccc([N+](=O)[O-])c2)o1)c1ccccc1O	none
Cc1cccn2c(=O)c3cc(C(=O)NCc4ccco4)c(=N)n(CCOCCO)c3nc12	Hck-Nef inh 75, RanGTP-Impb inh 155 (no result: Runt-CBFb FRET, Runt-SMMHC FRET) | Hck-Nef confirm inactive
COc1ccccc1Nc1nc(=O)[nH]nc1C	none
CCOC(=O)CSc1nc2cc(C(=O)OC)ccc2c(=O)n1CCN1CCOCC1	none
O=C(O)/C(=N/NC(=O)c1ccc(Cl)cc1)c1ccccc1	none
COc1cccc(-c2nn(-c3ccccc3)cc2CN(C)C(C)c2ccon2)c1 (stereo not drawn)	none
Cc1ccc(-c2nc3c(c(=O)[nH]c(=O)n3Cc3ccccc3)n2C)s1	Hck-Nef inh 57.9, RanGTP-Impb inh inconclusive | Hck-Nef confirm inactive
COc1ccccc1/C=C/C=N/NC(=O)c1cc(-c2ccco2)[nH]n1	Hck-Nef inh 59.0 | Hck-Nef confirm inactive
Nc1n[nH]c2cc(=O)n(-c3cccc(C(F)(F)F)c3)nc12	RanGTP-Impb inh 118.3, Runt-CBFb FRET 64.3, Runt-SMMHC FRET 85.9
CCOc1ccc(-c2ccc(C=O)o2)c([N+](=O)[O-])c1	Hck-Nef inh 100 | Hck-Nef confirm inactive
O=C(O)c1cccc(N2C(=O)/C(=C/c3ccc(SCc4ccc(Cl)cc4)o3)SC2=S)c1	Hck-Nef inh 82 (no result: RanGTP-Impb inh) | Hck-Nef confirm active
O=C(N/N=C/c1ccc(O)cc1)Nc1cccc2nsnc12	Hck-Nef inh 53 | Hck-Nef confirm inactive
CCOc1ccc(NC(=O)CSc2nnc(Cn3cnc4ccccc43)n2C)cc1	none
COC(=O)C1=CN(CCOC23CC4CC(CC(C4)C2)C3)C=C(C(=O)OC)C1c1ccsc1	Hck-Nef inh 70 | Hck-Nef confirm inactive
CCCc1c(C)nc(N2CCN(c3ccccc3F)CC2)[nH]c1=O	none (no result: Hck-Nef inh, Runt-CBFb FRET, TbHK1 inh, Runt-SMMHC FRET)
COC(=O)c1sc2ncccc2c1OCc1cccc(Cl)c1	none
Cc1ccc(C)c(C(=O)Nc2ccncc2)c1	none (no result: Hck-Nef inh, Runt-CBFb FRET, TbHK1 inh, Runt-SMMHC FRET)
CCC(C)N1CC(O)=C(c2nc3ccccc3[nH]2)C1=N (stereo not drawn)	Hck-Nef inh 58 | Hck-Nef confirm active
NC(=O)CC(NC(=O)Cc1cccc2ccccc12)c1ccc(NCCOc2ccccc2)c([N+](=O)[O-])c1 (stereo not drawn)	Hck-Nef inh 53 | Hck-Nef confirm inactive
Cc1ccc(NC(=O)CN2C(=O)S/C(=C/c3ccc(-c4cccc(C(=O)O)c4)o3)C2=O)cc1	none (no result: RanGTP-Impb inh)
CC1(C)CC(=O)C(C=Nc2cccc(/N=C/C3=C(O)CC(C)(C)CC3=O)n2)=C(O)C1	RanGTP-Impb inh 32
COC(=O)C1=CN(CC2CCCO2)C=C(C(=O)OC)C1c1ccccc1C(F)(F)F (stereo not drawn)	RanGTP-Impb inh 61.8, Runt-CBFb FRET 106.5, Runt-SMMHC FRET 81.6
CCCCOC(=O)c1ccc(-c2ccc(/C=N/NC(=S)NCC)o2)cc1	RanGTP-Impb inh 43.5
Cc1ccc(/C=C2/SC(=S)N(c3ccc(S(=O)(=O)Nc4nccs4)cc3)C2=O)cc1	Hck-Nef inh 59.5 | Hck-Nef confirm inactive
N#Cc1c(NC(=O)c2cnccn2)sc2c1CCCC2	none
Nn1c(SCc2ccccc2)nc2ccccc21	none (no result: Hck-Nef inh, Runt-CBFb FRET, TbHK1 inh, Runt-SMMHC FRET)
O=C1CN(C(=O)CSc2nc(-c3ccc(Cl)cc3)cs2)c2ccccc2N1	none
COc1ccc(-c2csc(NC(=O)CSc3nc(C)cs3)n2)cc1	none (no result: Runt-CBFb FRET, Runt-SMMHC FRET)
COc1ccc(CCn2c(=N)c(C(=O)NCCN3CCOCC3)cc3c(=O)n4cccc(C)c4nc32)cc1OC	none (no result: Hck-Nef inh, Runt-CBFb FRET, TbHK1 inh, Runt-SMMHC FRET)
COc1ccc(C)cc1NC(=O)Nc1cnccn1	Hck-Nef inh 102 | Hck-Nef confirm active
O=C(Nc1cc(S(=O)(=O)N2CCOCC2)ccc1N1CCCC1)c1ccc2c(c1)S(=O)(=O)c1ccccc1C2=O	Hck-Nef inh 65 | Hck-Nef confirm inactive
CCc1ccc2nc(NC(=O)c3ccc4c(=O)[nH]c(CN5CCOCC5)nc4c3)sc2c1	Hck-Nef inh 109 | Hck-Nef confirm active
CCOc1ccc(C2C(C#N)=C(N)N3C(=C2C#N)Sc2ccccc23)cc1 (stereo not drawn)	RanGTP-Impb inh inconclusive (no result: Hck-Nef inh, TbHK1 inh)
CCOC(=O)N1CCN(C2CCCN(C(=O)c3ccccc3N(C)C)C2)CC1 (stereo not drawn)	none (no result: Hck-Nef inh, Runt-CBFb FRET, TbHK1 inh, Runt-SMMHC FRET)
